Six compounds from ChEMBL document CHEMBL1177802, “Novel semicarbazones based 2,5-disubstituted-1,3,4-oxadiazoles: one more step towards establishing four binding site pharmacophoric model hypothesis for anticonvulsant activity” (Bioorg Med Chem Lett, 2010) can be followed below.

Calls of active or inactive are those of the source.

In data set [1] the test system is Rattus norvegicus. Put plainly: Anticonvulsant activity against subcutaneous strychnine-induced seizures in Wistar rat at 300 mg/kg, ip after 0.5 hrs. The class given is functional, organism-based. More on the design: dose 300 mg/kg. The gist of the method:
(§1)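 Rats; subcutaneous strychnine-induced seizure model with compounds given intraperitoneally at 30, 100 and 300 mg/kg. Activity is checked at 0.5 h and 4.0 h and recorded as the minimal dose active in at least half of the animals. Absence of activity is judged at the 300 mg/kg maximum.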

For data set [2], the system named is Mus musculus. Put plainly: Anticonvulsant activity against subcutaneous pentylenetetrazole-induced seizures in Swiss albino mouse at 300 mg/kg, ip after 4 hrs. More on the design: dose 300 mg/kg. It is filed as functional, organism-based. In a few lines:
(§2)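 Mice; subcutaneous pentylenetetrazole seizure screen after ip dosing at 30, 100 and 300 mg/kg, read 0.5 and 4.0 h post-dose. Scored as the lowest dose protecting at least half of the animals. Absence of activity is judged at the 300 mg/kg maximum.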

Data set [3] relates to Mus musculus. Briefly: Anticonvulsant activity against maximal electroshock-induced seizures in Swiss albino mouse at 300 mg/kg, ip after 4 hrs. The class given is functional, organism-based. More on the design: dose 300 mg/kg. In a few lines: (§3)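 Mice; compounds given ip at 30, 100 and 300 mg/kg and tested in the maximal electroshock seizure model at 0.5 and 4.0 h after dosing. Read-out is the minimal dose giving protection in half or more of the animals. Absence of activity is judged at the 300 mg/kg maximum.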
(In general: In the maximal electroshock model the usual endpoint is tonic extension of the hind limbs.)

The subject of data set [4] is Mus musculus. Briefly: Anticonvulsant activity against subcutaneous pentylenetetrazole-induced seizures in Swiss albino mouse at 300 mg/kg, ip after 0.5 hrs. More on the design: dose 300 mg/kg. It is filed as functional, organism-based. In a few lines: as §2
Data set [5] relates to Rattus norvegicus. Briefly: Anticonvulsant activity against subcutaneous strychnine-induced seizures in ip dosed Wistar rat assessed as minimum effective dose after 4 hrs. Conditions: read-out: MED. The class given is functional. The gist of the method:
as §1

For data set [6], the system named is Mus musculus. Briefly: Neurotoxicity in Swiss albino mouse at 300 mg/kg, ip after 0.5 hrs. It is filed as toxicity, organism-based. More on the design: dose 300 mg/kg, route intraperitoneal. To be noted: in vivo. In a few lines: (§4)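 Acute neurotoxicity by rotorod test in mice given 30, 100 and 300 mg/kg ip, assessed 0.5 and 4.0 h after dosing. Reported as the minimal dose producing the effect in half or more of the animals. Absence of activity is judged at the 300 mg/kg maximum.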

The subject of data set [7] is Mus musculus. Put plainly: Neurotoxicity in ip dosed Swiss albino mouse assessed as minimum dose required to cause toxicity after 4 hrs. The class given is organism-based. Conditions: in vivo. The gist of the method: as §4
In data set [8] the test system is Mus musculus. Put plainly: Anticonvulsant activity against maximal electroshock-induced seizures in ip dosed Swiss albino mouse assessed as minimum effective dose after 0.5 hrs. The class given is functional. To be noted: read-out: MED. The gist of the method: as §3
Data set [9] has as its system Mus musculus. Briefly: Neurotoxicity in ip dosed Swiss albino mouse assessed as minimum dose required to cause toxicity after 0.5 hrs. It is filed as organism-based. To be noted: in vivo. The gist of the method: as §4
The subject of data set [10] is Rattus norvegicus. Put plainly: Anticonvulsant activity against subcutaneous strychnine-induced seizures in Wistar rat at 300 mg/kg, ip after 4 hrs. More on the design: dose 300 mg/kg. It is filed as functional, organism-based. In a few lines: as §1
The subject of data set [11] is Mus musculus. Briefly: Anticonvulsant activity against maximal electroshock-induced seizures in Swiss albino mouse at 300 mg/kg, ip after 0.5 hrs. The class given is functional, organism-based. More on the design: dose 300 mg/kg. In a few lines: as §3
Data set [12] concerns Mus musculus. Put plainly: Neurotoxicity in Swiss albino mouse at 300 mg/kg, ip after 4 hrs. It is filed as toxicity, organism-based. To be noted: in vivo. More on the design: dose 300 mg/kg, route intraperitoneal. In a few lines: as §4
Data set [13] deals with Mus musculus. Briefly: Anticonvulsant activity against subcutaneous pentylenetetrazole-induced seizures in ip dosed Swiss albino mouse assessed as minimum effective dose after 0.5 hrs. It is filed as functional. Conditions: read-out: MED. The gist of the method: as §2
The test system of data set [14] is Rattus norvegicus. Briefly: Anticonvulsant activity against subcutaneous strychnine-induced seizures in ip dosed Wistar rat assessed as minimum effective dose after 0.5 hrs. It is filed as functional. Conditions: read-out: MED. The gist of the method: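 Rats given 30, 100 or 300 mg/kg ip and challenged with subcutaneous strychnine. Protection was read at 0.5 and 4.0 h after dosing. The value is the minimal dose that gave activity in half or more of the animals; no activity at 300 mg/kg was the highest-dose cut-off.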

Data set [15] concerns Rattus norvegicus. Put plainly: Anticonvulsant activity against maximal electroshock-induced seizures in Wistar rat at 30 mg/kg, po after 0.25 hrs. The class given is functional, organism-based. More on the design: dose 30 mg/kg. In a few lines: (§5)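 Rats dosed orally at 30 mg/kg; maximal electroshock protection scored at 0.25, 0.5, 1, 2 and 4 h. Result is given as the number of protected rats out of four.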

Data set [16] relates to Rattus norvegicus. Put plainly: Neurotoxicity in Wistar rat at 30 mg/kg, po after 2 hrs. It is filed as toxicity, organism-based. More on the design: dose 30 mg/kg, route oral. To be noted: in vivo. The gist of the method: (§6)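 Oral dosing in rats at 30 mg/kg, neurotoxicity (rotorod) scored at 0.25, 0.5, 1, 2 and 4 h post-administration. Counts are out of four rats per time point.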

The test system of data set [17] is Rattus norvegicus. Put plainly: Anticonvulsant activity against maximal electroshock-induced seizures in Wistar rat at 30 mg/kg, po after 0.5 hrs. More on the design: dose 30 mg/kg. The class given is functional, organism-based. The gist of the method: as §5
Data set [18] has as its system Rattus norvegicus. Put plainly: Neurotoxicity in Wistar rat at 30 mg/kg, po after 1 hr. Conditions: in vivo. More on the design: dose 30 mg/kg, route oral. The class given is toxicity, organism-based. In a few lines: as §6
In data set [19] the test system is Rattus norvegicus. Put plainly: Increase in GABA level in Wistar rat midbrain assessed per mg of tissue at 100 mg/kg, ip after 2 hrs. The class given is functional. To be noted: route intraperitoneal. In a few lines:
(§7)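 Rats given 100 mg/kg ip and killed by decapitation 2 h later. Midbrain, medulla oblongata and cerebellum are placed separately in ice-cold 80% ethanol and processed for GABA, expressed per 100 mg tissue. Reference drug clobazam is given at 30 mg/kg ip. Values are mean ± SEM of six rats.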

Data set [20] deals with Rattus norvegicus. Put plainly: Increase in GABA level in Wistar rat medulla oblangata assessed per mg of tissue at 100 mg/kg, ip after 2 hrs. The class given is functional, Medulla oblongata. Conditions: route intraperitoneal. In a few lines:
as §7

The subject of data set [21] is Mus musculus. Briefly: Anticonvulsant activity against maximal electroshock-induced seizures in ip dosed Swiss albino mouse assessed as minimum effective dose after 4 hrs. It is filed as functional. To be noted: read-out: MED. The gist of the method:
as §3

Data set [22] concerns Rattus norvegicus. Put plainly: Neurotoxicity in Wistar rat at 30 mg/kg, po after 0.5 hrs. Conditions: in vivo. More on the design: dose 30 mg/kg, route oral. It is filed as toxicity, organism-based. In a few lines: as §6
Data set [23] has as its system Rattus norvegicus. Briefly: Increase in GABA level in Wistar rat cerebellum assessed per mg of tissue at 100 mg/kg, ip after 2 hrs. It is filed as functional. To be noted: route intraperitoneal. In a few lines: as §7
Data set [24] relates to Rattus norvegicus. Put plainly: Anticonvulsant activity against maximal electroshock-induced seizures in Wistar rat at 30 mg/kg, po after 1 hr. The class given is functional, organism-based. More on the design: dose 30 mg/kg. In a few lines: as §5
Data set [25] concerns Rattus norvegicus. Put plainly: Neurotoxicity in Wistar rat at 30 mg/kg, po after 0.25 hrs. It is filed as toxicity, organism-based. More on the design: dose 30 mg/kg, route oral. Conditions: in vivo. In a few lines:
as §6

Data set [26] relates to Mus musculus. Briefly: Anticonvulsant activity against subcutaneous pentylenetetrazole-induced seizures in ip dosed Swiss albino mouse assessed as minimum effective dose after 4 hrs. It is filed as functional. Conditions: read-out: MED. In a few lines: as §2
The subject of data set [27] is Rattus norvegicus. Briefly: Anticonvulsant activity against maximal electroshock-induced seizures in Wistar rat at 30 mg/kg, po after 2 hrs. The class given is functional, organism-based. More on the design: dose 30 mg/kg. The gist of the method: as §5

For the compound `O=C(N/N=C\c1ccc([N+](=O)[O-])cc1)Nc1nnc(COc2ccc3ccccc3c2)o1`, the MED result in data set [1], in data set [2], in data set [3] and in data set [4] was “inactive” each time. Moreover, the minimal effective dose in [5] and in data set [8] was 300 mg/kg throughout. Also, the Activity entry was “Non-toxic” in [6] and 300 mg/kg in data set [7].
For the compound `O=C(N/N=C\c1ccc(Cl)cc1)Nc1nnc(COc2ccc3ccccc3c2)o1`, the MED entry in [1], in [2], in data set [3], in data set [4], in [10] and in [11] was “inactive” throughout. Besides, the Activity was 300 mg/kg in [9] and “Non-toxic” in [12].
In the case of `CCCC(CCC)C(=O)[O-].[Na+]` [VALPROATE SODIUM], the minimal effective dose in data set [13], in data set [14] and in data set [8] was 300 mg/kg in each case. In addition, the MED result in data set [2], in [3] and in [10] was “inactive” in each case. The Activity result in data set [6] and in data set [12] was “Non-toxic” throughout.
Consider `O=C(N/N=C(/c1ccccc1)c1ccc(O)cc1)Nc1nnc(COc2ccc3ccccc3c2)o1`, for which the MED result in [1] and in data set [4] was “inactive” in each case. The outcome in data set [15], in data set [17] and in data set [24] was inactive. Further, the Activity entry is “Non-toxic” in [16]; “Non-toxic” in data set [18]; 62.25 µg in data set [19]; 37.74 µg in data set [20]; “Non-toxic” in [22]; 31.41 µg in data set [23]. The Activity result in data set [6], in data set [12] and in data set [25] was “Non-toxic” in each case. In addition, the minimal effective dose in data set [21] came out at 300 mg/kg; in data set [5], 300 mg/kg; in [8] it was 100 mg/kg; in data set [26], 300 mg/kg.
For `C/C(=N/NC(=O)Nc1nnc(COc2ccc3ccccc3c2)o1)c1ccc(C)cc1`, the MED entry in data set [1], in data set [2], in data set [3], in data set [10] and in data set [11] was “inactive” in each case. Besides, the minimal effective dose in [13] came out at 300 mg/kg. Further, the values for the Activity in data set [9] and in data set [12] were 300 mg/kg and “Non-toxic”, respectively.
On to `O=C(N/N=C\c1ccc(O)cc1)Nc1nnc(COc2ccc3ccccc3c2)o1`, for which the MED entry in data set [2] and in data set [4] was “inactive” throughout. Also, the outcome in [15], in data set [27] and in [17] was inactive. Also, the Activity entry is “Non-toxic” in data set [16]; “Non-toxic” in data set [18]; 53.77 µg in data set [19]; 35.48 µg in data set [20]; 100 mg/kg in [9]; “Non-toxic” in data set [22]. For the same compound, the Activity in data set [23] was 28.53 µg; in [7], 100 mg/kg; in [25], “Non-toxic”. Further, the minimal effective dose came to 100 mg/kg in data set [14], 300 mg/kg in data set [21], 300 mg/kg in [5] and 100 mg/kg in data set [8].
